Experiment: Toxicity liver stage against HepG2, at 10uM
Format: cell-based
Parameters: test concentration 10 uM, cell line HepG2-A16-CD81EGFP
Settings: human, HepG2-A16-CD81EGFP cells; read-out: INHIBITION
In short: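 Uninfected HepG2-A16-CD81EGFP cells, 3 × 10^3 per well, 1536-well, plated on prespotted compound at 10 μM final, parasite-free screening media added to match infected plates; puromycin 10 μM positive, DMSO 0.5% negative; run in parallel with 48 h PbLuc assay at 37 °C, 5% CO2; viability by CellTiter-Glo luminescence, normalized to controls.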

Structure (SMILES)	cytotoxicity at 10 µM
Cc1noc(C2CCC3(CCN(C(=O)c4c(C)noc4C)CC3)O2)n1 (stereo not given)	-10.6%
Cc1ccnc(C2CCCN2C(=O)c2cnccn2)n1 (stereo not given)	-14.1%
CCOCCCNc1nc2c(s1)c(C)nn2C	1.54%
Cc1nc[nH]c1C(=O)N1CCCC2(CN(C)C(=O)O2)C1 (stereo not given)	1.2%
CN(Cc1ccccc1Cl)C(C(=O)O)c1ccc(F)c(CO)c1 (stereo not given)	-46.4%
COCCOc1ncccc1C(=O)N1CCCC1Cn1cc(C)cn1 (stereo not given)	-2.95%
O=C(c1ccncc1F)N1CC[C@@H]2CN(c3ncccn3)CCO[C@@H]2C1	-77.2%
CC(=O)N1CCC(NC(=O)c2ccc3c(c2O)OC(C)(C)C3)CC1	0.519%
CCOc1ccc(Cl)cc1C1CCCN1 (stereo not given)	-12.3%
Cc1ncc(-c2ccnc(NCCO)n2)c(C2CCCCC2)n1	-11%
CN(C)c1ncccc1CNCc1ccc(N2CCOCC2)cc1	5.95%
CCCN1CCC(N(Cc2ncc(C)o2)C(C)=O)C1 (stereo not given)	-13.1%
CS(=O)(=O)N1CCCC(c2cncc(Nc3ccccn3)n2)C1 (stereo not given)	0.609%
O=S(=O)(C1CC1)N1CCC2(COCc3cnc(N4CCOCC4)nc32)C1 (stereo not given)	-5.44%
COc1cccc(-c2noc(-c3ccc(NCC4CC4)nc3)n2)c1OC	6.65%
Fc1cccc(-c2n[nH]cc2-c2nc(CN3CCOCC3)no2)c1	-7.58%
c1ccc(N2CC[C@H](OCC3CC3)[C@@H]2Cc2cccnc2)nc1	7.53%
CCc1ccccc1Nc1noc2c1CN(C(=O)C1CCCO1)CC2 (stereo not given)	-9.9%
COCCC(=O)N1CC[C@H]2C(=O)N(c3ccsc3)CCO[C@H]2C1	10.4%
CC(=O)N1CCO[C@@H]2CN(S(=O)(=O)c3cccs3)CC[C@@H]2C1	7.66%
Cc1nc(CN2CCCN(C(=O)c3cnccn3)CC2)cs1	-9.51%
Cc1ccc(CN(C)C(=O)Cn2nc(-c3ccc(F)cc3)oc2=O)cc1	-20.6%

Structure (SMILES)	cytotoxicity at 10 µM
Cc1ccc(N2C[C@H]3CCC[C@@H](CN(C)C)[C@H]3C2)nn1	8.82%
CC(C)n1[nH]c(=O)c2c1NC(=O)CSC2C1CCCCC1 (stereo not given)	-4.56%
O=C(NCCCN1CCCC1=O)c1nc(-c2ccc3cc[nH]c3c2)no1	-7.99%
CN1CC[C@]2(CN(C(=O)[C@H]3CCCO3)C[C@H]2c2ccccc2)C1=O	8.49%
CC(C)N(CCO)C(=O)C1CCC(=O)N(Cc2ccc(Cl)cc2)C1 (stereo not given)	-4.9%
O=C(Nc1ccc2c(c1)OCCO2)N1CCCC1c1ccco1 (stereo not given)	8.2%
CCc1nnc2n1CCN(Cc1ncc(-c3ccc(Cl)cc3)o1)C2	-9.66%
O=S(=O)(NCC1CCCN(Cc2ccccc2F)C1)C1CC1 (stereo not given)	-8.27%
COCCC(=O)N1CCC2(CCCN(Cc3cc(OC)ccc3F)C2)C1 (stereo not given)	3.55%
COc1cc(CNCCc2cc(F)cc3c2OCOC3)cc(OC)c1	-1.51%
CS(=O)(=O)NC[C@@H]1OC[C@H]2CN(C(=O)c3ccccc3)CC[C@H]21	10.3%
COc1cccc2cc(CNCc3ccnc(N(C)C)c3)oc12	-6.87%
CCOCc1nc2c(c(N3CCN4CCCC4C3)n1)CCNCC2 (stereo not given)	0.394%
CC(C)c1nc(CN(C)C2CCN(Cc3nc(C4CC4)no3)C2)no1 (stereo not given)	-9.37%
Cc1ccc(NC(=O)NCC2(O)CCCC2)cc1C	-6.8%
COc1cccc(CCCN2CCC(N(C)S(C)(=O)=O)CC2)c1	-3.88%
O=C(O)c1ccccc1-n1cnc(CN2CCc3ccccc32)c1	11.7%
CNS(=O)(=O)c1cccc(C(C)NCc2cccc(C)c2C)c1 (stereo not given)	9.44%
CN(Cc1cnc(N)nc1)C(=O)C1CC(=O)N(Cc2ccncc2)C1 (stereo not given)	0%
Cc1ccc(S(N)(=O)=O)cc1C(=O)NCC1Cc2ccccc2O1 (stereo not given)	3.04%
Cc1cc(C(=O)NCc2c(C)nn(C)c2C)nc(N2CCOCC2)n1	0.0436%
CCCC(=O)N1CCC2(CC1)COC2	1.58%

Structure (SMILES)	cytotoxicity at 10 µM
Cc1cnn(CC2CCN(CC(O)c3ccccc3Cl)CC2)c1 (stereo not given)	4.51%
COc1c(C2CCCN2C(=O)c2sccc2C#N)c(C)nn1C (stereo not given)	3.33%
Nc1nc2c(c(=O)[nH]1)CCN(C(=O)c1cccc3nccnc13)C2	-11.4%
COc1ccc2nc(C3CC3)cc(C(=O)NCc3noc(C)n3)c2c1	11.8%
Cc1cccc(CN2C[C@@H](CN3CCCN(C)CC3)C[C@H](CO)C2)n1	2.04%
CC(C)n1cc(CN(Cc2ccc(F)cc2)CC2CCCO2)cn1 (stereo not given)	-3.47%
O=S(=O)(c1cccs1)N1CCCn2cnc(CO)c2C1	5.89%
CC(C)c1noc(-c2cccc(OCC(N)=O)c2)n1	-7.39%
O=C(NCCN1CCCCC1)c1scnc1Cl	-7.69%
COCCN1CC[C@@H]2OC[C@H](C(=O)N(C)Cc3ccccn3)C[C@@H]2C1	-98.5%
Cc1cc(C)n(CCN2CCN(C(=O)c3cc4ccccc4o3)CC2)n1	-3.97%
Cc1ccc(CNC(=O)COc2ccc3c(c2)OCC3O)cc1 (stereo not given)	-5.67%
Cc1cccc(C2(CNC(=O)CCN3C(=O)CCC3=O)CCCC2)c1	-7.59%
Cc1nc2c(c(N3CC=CC3)n1)CCN(Cc1ccoc1)CC2	-6.51%
CN(C)C(=O)CN1CCC2(CCN(CC3CC3)CC2)C1=O	-3.69%
COc1ccc(Oc2cncc(C3CCCN3C(C)=O)n2)cc1 (stereo not given)	2.86%
Cc1cc(C(=O)CN2C(=O)c3ccccc3CS2(=O)=O)c(C)[nH]1	13.5%
O=S(=O)(C1CC1)N1CC[C@]2(C[C@@H](OCC3CCOCC3)CO2)C1	8.13%
COC(=O)C1CCCN1C(=O)c1ccc(Cl)cc1F (stereo not given)	-7.7%
CC(C)c1cc(NCC(O)c2ccncc2)n2nccc2n1 (stereo not given)	-1.8%
CCOCC1CN(Cc2ccoc2)Cc2nn(CC3CC3)cc21 (stereo not given)	-11.9%
CCc1c(C)nc2cc(-c3nccn3C)nn2c1N1CCCC(CO)C1 (stereo not given)	3.06%

Structure (SMILES)	cytotoxicity at 10 µM
CC(C)c1nnc(CN2CCCC2Cn2cncn2)o1 (stereo not given)	-11.1%
O=C(O)c1csc(S(=O)(=O)N2CCCc3cccc(OC(F)F)c32)c1	-13.5%
CCS(=O)(=O)N1CCOCC2(CCN(c3ccccn3)C2)C1 (stereo not given)	5.66%
COC(=O)c1cc(C(=O)N2CCc3ccc(F)cc3C2C)ccn1 (stereo not given)	10.5%
Cc1nn(Cc2ccc(C(=O)NCCCN3CCCC3=O)o2)c(C)c1Br	9.35%
COCc1ncc(CN2CCC3(CCNCC3)CC2)cn1	-139%
F[C@@H]1CN(Cc2nccs2)C[C@@H]1OCc1nc2cnccc2[nH]1	4.15%
CSCCC(NC(=O)C1CC1)C(=O)N(C)Cc1ccsc1 (stereo not given)	-3.96%
CCOc1ncccc1CNc1cc(COC)ncn1	6.41%
CNC(C(=O)OC)c1cc(F)ccc1F (stereo not given)	-1.07%
Cc1noc(Cl)c1CCC(=O)N1CCC(Nc2cccnn2)CC1	-2.57%
CC(C(=O)N1CCC(Nc2cccnn2)CC1)n1ccnc1 (stereo not given)	-9.44%
COc1cc(OC)cc(C2NC(=O)CN2Cc2ccc(Br)cc2)c1 (stereo not given)	-6.67%
CC(=O)N1CCN(Cc2ccccn2)CC2(CC(=O)N(C)C2)C1 (stereo not given)	1.23%
CC1CN(CCC(=O)NCCc2cccnc2)Cc2ccccc2O1 (stereo not given)	-3.34%
CCc1nncn1CCNC(=O)N1CCN(Cc2ccccc2)CC1	3.84%
CN(C)[C@@H]1CN(C(=O)c2ccc(C#N)cc2)[C@@H]2CCCO[C@H]12	-146%
CC(Cn1cc(Br)cn1)C(=O)Nc1ccn(C)n1 (stereo not given)	-4.49%
CCc1n[nH]c(C2CN(C(=O)c3ccc(Cl)cn3)CCO2)n1 (stereo not given)	-18.3%
Cc1cc(CN(C)C(=O)c2cccc(N3CCCC3=O)c2)no1	0.376%
COCCN1CCC2(C1)CN(c1ncccn1)C2	10.7%
Cc1c(F)cc(C(=O)O)cc1S(=O)(=O)Nc1ccc(C#N)cc1	-6.04%

Structure (SMILES)	cytotoxicity at 10 µM
Cc1nc2c(c(NC3CCN(Cc4cccnc4)CC3)n1)CCNCC2	-1.14%
CN(C)CC1CSCCCN1S(=O)(=O)c1ccc(C(F)(F)F)cc1 (stereo not given)	-6.71%
NC(=O)CN1CCCC(CCCc2ccccn2)(C(N)=O)C1 (stereo not given)	-23.5%
COCCN1CCC12CCN(C(=O)c1ccc3[nH]ccc3c1)C2 (stereo not given)	-82.6%
CO[C@@H]1CN(c2ccccc2)S(=O)(=O)[C@@]12CCN(S(C)(=O)=O)C2	2.21%
CN(C(=O)Cc1ccn(C)c1)C1CCCN(C2Cc3ccccc3C2)C1 (stereo not given)	4.77%
CC(C)OCCCNC(=O)C1CCCN(c2ccc3nncn3n2)C1 (stereo not given)	1.77%
Cn1cc(CC2CCN(C(=O)NCc3csc(C4CC4)n3)C2)cn1 (stereo not given)	5.22%
Cn1cc(NC(=O)CCc2ccsc2)ccc1=O	-2.9%
CC(C)NC(=O)COc1nc(C(C)C)no1	-3.34%
CCS(=O)(=O)NC[C@]12COC[C@H]1CN(Cc1cc(C)on1)C2	2.34%
COc1ccccc1C1SCC(=O)Nc2n[nH]cc21 (stereo not given)	-1.84%
CN(C)C(=O)[C@@H]1C[C@@H]2CCN(Cc3ccc4c(c3)OCO4)C[C@@H]2O1	2.26%
CC(C)C(C(=O)O)c1cccc(Cl)c1 (stereo not given)	-12.8%
CCc1[nH]c2c(CNc3cc(C)nc(NC)n3)cc(C)cc2c1C	-41%
Cc1nc(C2CCCN(C(=O)c3ccncc3)C2)c2sccn12 (stereo not given)	-10.4%
COc1cccc(CC(=O)NCC(Cc2ccc(F)cc2)C(N)=O)c1 (stereo not given)	4.78%
Cc1cc(C(=O)N2CCc3c(CN(C)C)nn(C)c3C2)[nH]n1	-3.25%
COc1cc(N2CC[C@H](O)[C@@H]2Cc2cccnc2)ncn1	-71.8%
O=C1NC2(CCN(C(=O)c3ccnnc3)CC2)CC1c1ccccc1 (stereo not given)	-113%
CC(C)CCN1C(=O)CC(N(C)Cc2nc3ccccc3c(=O)[nH]2)C1=O (stereo not given)	-3.85%
NC(=O)c1ccc(N2CCCCC2)c(NC(=O)c2ccc(Br)cc2)c1	11.1%
